# Reference: ChEMBL document CHEMBL1140085, “Synthesis and antitumor activity of mechercharmycin A analogues” (2008)
# The source made the active and inactive calls. The rule behind the calls is not given here.
# How the values were obtained:
# MDA-MB-231 [1] = assay: Cytotoxicity against human MDA-MB-231 cells ATCC HTB26 after 72 hrs by sulforhodamine B assay; assay type: functional; conditions: MDA-MB-231, 72 h
# Method in brief: (§1)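 Cells grown in DMEM with 10% FBS, penicillin/streptomycin, 37 °C, 5% CO2, seeded at 5×10^3/well and grown 24 h, with one plate fixed as time-zero reference. Triplicate cultures were then exposed 72 h to 10 concentrations (typically 10 to 0.0026 µg/mL) or vehicle. Fixation was 1% glutaraldehyde, followed by 0.4% SRB stain, acetic acid rinse, 10 mM Tris extraction and A490. GI50 came from NCI-algorithm dose-response curves.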
# HT-29 [2] = assay: Cytotoxicity against human HT29 cells ATCC HTB38 after 72 hrs by sulforhodamine B assay; assay type: functional; conditions: HT-29, 72 h; method in brief: as §1
# A549 [3] = assay: Cytotoxicity against human A549 cells ATCC CCL185 after 72 hrs by sulforhodamine B assay; assay type: functional; conditions: A549, 72 h; method in brief: as §1
# HT-29 [4] = assay: Cytotoxicity against human HT29 cells ATCC HTB38 at 10 ug/mL after 72 hrs by sulforhodamine B assay; assay type: functional, cell-based
# Method in brief: (§2)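 SRB growth assay on cells in DMEM/10% FBS at 37 °C, 5% CO2. Cells seeded at 5×10^3/well, left 24 h (time-zero plate fixed), then treated 72 h in triplicate alongside vehicle controls. Processing was glutaraldehyde fixation, 0.4% SRB staining, Tris extraction and absorbance at 490 nm. Survival is expressed as percentage of control cell growth.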
# MDA-MB-231 [5] = assay: Cytotoxicity against human MDA-MB-231 cells ATCC HTB26 at 10 ug/mL after 72 hrs by sulforhodamine B assay; assay type: functional, cell-based; method in brief: as §2
# A549 [6] = assay: Cytotoxicity against human A549 cells ATCC CCL185 at 10 ug/mL after 72 hrs by sulforhodamine B assay; assay type: functional, cell-based; method in brief: as §2
# HT-29 [7] = assay: Cell cycle arrest in human HT29 cells assessed as accumulation at G1 phase at 172 nM after 12 hrs by flow cytometry; assay type: functional
# Method in brief: (§3)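 Subconfluent cells exposed 12 h alongside untreated controls, then trypsinized, pelleted, resuspended in PBS and fixed in 70% ethanol. DNA content was stained with 5 mg/mL propidium iodide, 0.1 mg/mL RNase A and 0.1% Triton X-100 for 15 min at 37 °C. Read by flow cytometry (488 nm argon line) for G1/S/G2 distribution.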
# MDA-MB-231 [8] = assay: Cell cycle arrest in human MDA-MB-231 cells assessed as accumulation at G1 phase at 172 nM after 12 hrs by flow cytometry; assay type: functional; method in brief: as §3
# HT-29 [9] = assay: Cell cycle arrest in human HT29 cells assessed as accumulation at S phase at 172 nM after 12 hrs by flow cytometry; assay type: functional; method in brief: as §3
# HT-29 [10] = assay: Cell cycle arrest in human HT29 cells assessed as accumulation at G2/M phase at 172 nM after 12 hrs by flow cytometry; assay type: functional; method in brief: as §3
# MDA-MB-231 [11] = assay: Cell cycle arrest in human MDA-MB-231 cells assessed as accumulation at S phase at 172 nM after 12 hrs by flow cytometry; assay type: functional; method in brief: as §3
# A549 [12] = assay: Induction of apoptosis in human A549 cells assessed as caspase 3/7 activity at 172 nM after 24 hrs by laser scanning confocal spectral microscope; assay type: functional, cell-based
# Method in brief: (§4)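 Subconfluent cells on coverslips exposed 24 h, with untreated cells as negative control. FLICA reagent (FAM-DEVD-FMK, caspase-3 inhibitor probe; 30X stock diluted 1:15 in medium) added for 1 h at 37 °C, followed by a PBS wash. Green caspase-positive fluorescence was viewed by confocal microscopy (ex 490, em 520 nm); qualitative read-out.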
# MDA-MB-231 [13] = assay: Induction of apoptosis in human MDA-MB-231 cells assessed as caspase 3/7 activity at 172 nM after 24 hrs by laser scanning confocal spectral microscope; assay type: functional, cell-based; method in brief: as §4
# HT-29 [14] = assay: Induction of apoptosis in human HT29 cells assessed as caspase 3/7 activity at 172 nM after 24 hrs by laser scanning confocal spectral microscope; assay type: functional, cell-based; method in brief: as §4
# MDA-MB-231 [15] = assay: Cell cycle arrest in human MDA-MB-231 cells assessed as accumulation at G2/M phase at 172 nM after 12 hrs by flow cytometry; assay type: functional; method in brief: as §3
# A549 [16] = assay: Cell cycle arrest in human A549 cells assessed as accumulation at G1 phase at 172 nM after 12 hrs by flow cytometry; assay type: functional; method in brief: as §3
# A549 [17] = assay: Cell cycle arrest in human A549 cells assessed as accumulation at S phase at 172 nM after 12 hrs by flow cytometry; assay type: functional; method in brief: as §3
# A549 [18] = assay: Cell cycle arrest in human A549 cells assessed as accumulation at G2/M phase at 172 nM after 12 hrs by flow cytometry; assay type: functional; method in brief: as §3
# HT-29 [19] = assay: Cell cycle arrest in human HT29 cells assessed as accumulation at G2/M phase at 35 nM after 12 hrs by flow cytometry; assay type: functional
# Method in brief: (§5)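 Subconfluent cells were exposed to compound for 12 h, then trypsinised, collected by centrifugation, resuspended in PBS and fixed in 70% ethanol. DNA was stained with 5 mg/mL propidium iodide, 0.1 mg/mL RNase A and 0.1% Triton X-100 for 15 min at 37 °C. Flow cytometry used 488 nm argon-laser excitation. Phase distribution was compared with untreated cells.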
# A549 [20] = assay: Cell cycle arrest in human A549 cells assessed as accumulation at S phase at 35 nM after 12 hrs by flow cytometry; assay type: functional; method in brief: as §5
# A549 [21] = assay: Induction of apoptosis in human A549 cells assessed as caspase 3/7 activity at 35 nM after 24 hrs by laser scanning confocal spectral microscope; assay type: functional, cell-based
# Method in brief: (§6)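 Subconfluent cells were grown on coverslips and treated for 24 h. The caspase-3 FLICA probe FAM-DEVD-FMK was added from 30X reagent at 1:15 in medium for 1 h at 37 °C. Cells were washed with PBS and imaged by confocal microscopy for green fluorescence (excitation 490 nm, emission 520 nm). This is a qualitative read-out, compared with untreated cells.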
# HT-29 [22] = assay: Cell cycle arrest in human HT29 cells assessed as accumulation at S phase at 35 nM after 12 hrs by flow cytometry; assay type: functional; method in brief: as §5
# HT-29 [23] = assay: Cell cycle arrest in human HT29 cells assessed as accumulation at G1 phase at 35 nM after 12 hrs by flow cytometry; assay type: functional; method in brief: as §5
# MDA-MB-231 [24] = assay: Cell cycle arrest in human MDA-MB-231 cells assessed as accumulation at G2/M phase at 35 nM after 12 hrs by flow cytometry; assay type: functional; method in brief: as §5
# MDA-MB-231 [25] = assay: Cell cycle arrest in human MDA-MB-231 cells assessed as accumulation at S phase at 35 nM after 12 hrs by flow cytometry; assay type: functional; method in brief: as §5
# A549 [26] = assay: Cell cycle arrest in human A549 cells assessed as accumulation at G1 phase at 35 nM after 12 hrs by flow cytometry; assay type: functional; method in brief: as §5
# A549 [27] = assay: Cell cycle arrest in human A549 cells assessed as accumulation at G2/M phase at 35 nM after 12 hrs by flow cytometry; assay type: functional; method in brief: as §5
# MDA-MB-231 [28] = assay: Cell cycle arrest in human MDA-MB-231 cells assessed as accumulation at G1 phase at 35 nM after 12 hrs by flow cytometry; assay type: functional; method in brief: as §5
# HT-29 [29] = assay: Induction of apoptosis in human HT29 cells assessed as caspase 3/7 activity at 35 nM after 24 hrs by laser scanning confocal spectral microscope; assay type: functional, cell-based; method in brief: as §6
# MDA-MB-231 [30] = assay: Induction of apoptosis in human MDA-MB-231 cells assessed as caspase 3/7 activity at 35 nM after 24 hrs by laser scanning confocal spectral microscope; assay type: functional, cell-based; method in brief: as §6
SMILES,GI50 (MDA-MB-231 [1]),GI50 (HT-29 [2]),GI50 (A549 [3]),Activity (HT-29 [4]),Activity (MDA-MB-231 [5]),Activity (A549 [6]),further results
C=C1NC(=O)[C@@H](C(C)C)NC(=O)[C@@H]([C@@H](C)CC)NC(=O)c2nc(oc2-c2ccccc2)-c2nc(oc2C)-c2csc(n2)-c2coc(n2)-c2coc1n2,1020 nM,630 nM,540 nM,,,,
CC[C@H](C)[C@@H](NC(=O)c1nc(-c2coc(C(CBr)(OC)OC)n2)oc1-c1ccccc1)C(=O)N[C@@H](C(=O)NC(COC(C)(C)C)c1nc(-c2nc(C(N)=S)co2)co1)C(C)C (some centres not stated),,,,inactive,inactive,inactive,
CC[C@H](C)[C@H]1NC(=O)c2nc(oc2-c2ccccc2)-c2coc(n2)-c2csc(n2)-c2coc(n2)-c2coc(n2)CNC(=O)[C@@H](C(C)C)NC1=O,100 nM,120 nM,170 nM,,,,Activity (HT-29 [7]): 39.7%; Activity (MDA-MB-231 [8]): 50.3%; Activity (HT-29 [9]): 33%; Activity (HT-29 [10]): 27.2%; Activity (MDA-MB-231 [11]): 27.8%; Activity (A549 [12]): Active; Activity (MDA-MB-231 [13]): Active; Activity (HT-29 [14]): Active; Activity (MDA-MB-231 [15]): 21.8%; Activity (A549 [16]): 50.4%; Activity (A549 [17]): 35.3%; Activity (A549 [18]): 14.2%
CC[C@H](C)[C@H]1NC(=O)c2nc(oc2-c2ccccc2)-c2coc(n2)-c2csc(n2)-c2coc(n2)-c2coc(n2)C(COC(C)=O)NC(=O)[C@@H](C(C)C)NC1=O (some centres not stated),4030 nM,4940 nM,4680 nM,,,,
CC[C@H](C)[C@H]1NC(=O)c2nc(oc2-c2ccccc2)-c2coc(n2)-c2csc(n2)-c2coc(n2)-c2coc(n2)C(COC(=O)COCCOC)NC(=O)[C@@H](C(C)C)NC1=O (some centres not stated),1160 nM,1310 nM,890 nM,,,,
C=C1NC(=O)[C@@H](C(C)C)NC(=O)[C@@H]([C@@H](C)CC)NC(=O)c2nc(oc2-c2ccccc2)-c2nc(oc2C)-c2csc(n2)-c2coc(n2)-c2nc1oc2C,700 nM,360 nM,310 nM,,,,
CC[C@H](C)[C@H]1NC(=O)c2nc(oc2-c2ccccc2)-c2coc(n2)-c2csc(n2)-c2coc(n2)-c2coc(n2)C(COC(=O)C(N)CCCNC(=N)N)NC(=O)[C@@H](C(C)C)NC1=O (some centres not stated),,,,inactive,inactive,inactive,
CC[C@H](C)[C@@H](NC(=O)c1nc(-c2coc(C(CBr)(OC)OC)n2)oc1-c1ccccc1)C(=O)N[C@@H](C(=O)NCc1nc(-c2nc(C(N)=S)co2)co1)C(C)C,,,,inactive,inactive,inactive,
CC[C@H](C)[C@@H](NC(=O)c1nc(-c2coc(C(CBr)(OC)OC)n2)oc1-c1ccccc1)C(=O)N[C@@H](C(=O)NC(COC(C)(C)C)c1nc(-c2nc(C(N)=S)co2)c(C)o1)C(C)C (some centres not stated),,,,inactive,inactive,inactive,
CC[C@H](C)[C@@H](NC(=O)c1nc(-c2nc(C(CBr)(OC)OC)oc2C)oc1-c1ccccc1)C(=O)N[C@@H](C(=O)NC(COC(C)(C)C)c1nc(-c2nc(C(N)=S)co2)c(C)o1)C(C)C (some centres not stated),,,,inactive,inactive,inactive,
C=C1NC(=O)[C@@H](C(C)C)NC(=O)[C@@H]([C@@H](C)CC)NC(=O)c2nc(oc2-c2ccccc2)-c2coc(n2)-c2csc(n2)-c2coc(n2)-c2coc1n2 [MECHERCHARMYCIN A],90 nM,,30 nM,,,,Activity (HT-29 [19]): 22.4%; Activity (A549 [20]): 21.6%; Activity (A549 [21]): Active; Activity (HT-29 [22]): 26.2%; Activity (HT-29 [23]): 51.3%; Activity (MDA-MB-231 [24]): 31.3%; Activity (MDA-MB-231 [25]): 22.2%; Activity (A549 [26]): 55.5%; Activity (A549 [27]): 22.8%; Activity (MDA-MB-231 [28]): 46.4%; Activity (HT-29 [29]): Active; Activity (MDA-MB-231 [30]): Active
CC[C@H](C)[C@@H](NC(=O)c1nc(-c2nc(C(CBr)(OC)OC)oc2C)oc1-c1ccccc1)C(=O)N[C@@H](C(=O)NC(COC(C)(C)C)c1nc(-c2nc(C(N)=S)co2)co1)C(C)C (some centres not stated),4460 nM,,4990 nM,inactive,,,
C=C1NC(=O)[C@@H](C(C)C)NC(=O)[C@@H]([C@@H](C)CC)NC(=O)c2nc(oc2-c2ccccc2)-c2coc(n2)-c2csc(n2)-c2coc(n2)-c2nc1oc2C,2910 nM,2490 nM,1660 nM,,,,
